Molecules are shown by their SMILES. Values after ≈ are worked out from the molar mass of the structure shown.

Data set [1] concerns MDA-MB-231. In words: Cytotoxicity against human MDA-MB-231 cells assessed as decrease in cell viability after 24 hrs by MTT assay. It is filed as functional, cell-based. Conditions: MDA-MB-231, 24 h. The essentials:
(§1)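 Cell viability by MTT after 24 h compound exposure; curcumin as standard. IC50 in µM from three independent experiments, expressed as mean ± SE.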

A short description of data set [2]: Intrinsic clearance in liver microsomes (unknown origin) assessed per mg of protein in presence of NADPH by UPLC analysis. The format is ADME, Microsome.
The test system of data set [3] is DU-145. In words: Cytotoxicity against human DU145 cells assessed as decrease in cell viability after 24 hrs by MTT assay. The following applies: DU-145, 24 h. The format is functional, cell-based. The essentials:
as §1

For data set [4], the system named is 4T1. Briefly: Cytotoxicity against mouse 4T1 cells assessed as decrease in cell viability after 24 hrs by MTT assay. It is filed as functional, cell-based. The following applies: 4T1, 24 h. In outline: as §1
A short description of data set [5]: Intrinsic hepatic clearance in liver microsomes (unknown origin) assessed per mg of protein in presence of NADPH by UPLC analysis. It is filed as ADME, Microsome. The following applies: read-out: CLH (converted).
Another data set concerns HEK293. In words: Cytotoxicity against human HEK293 cells assessed as decrease in cell viability after 24 hrs by MTT assay. It is filed as cell-based. The following applies: HEK293, 24 h. The essentials:
as §1

Data set [6] is described as follows: Half life in liver microsomes (unknown origin) in presence of NADPH by UPLC analysis. It is filed as ADME, Microsome.
Data set [7] has as its system PC-3. Briefly: Cytotoxicity against human PC3 cells assessed as decrease in cell viability after 24 hrs by MTT assay. The format is functional, cell-based. The following applies: PC-3, 24 h. The essentials: as §1
Data set [8] concerns MCF7. Briefly: Cytotoxicity against human MCF7 cells assessed as decrease in cell viability after 24 hrs by MTT assay. It is filed as functional, cell-based. Conditions: MCF7, 24 h. The essentials: as §1
A short description of data set [9]: Drug metabolism in liver microsomes (unknown origin) assessed as compound remaining after 5 mins in presence of NADPH by UPLC analysis. The following applies: read-out: Drug metabolism. The format is ADME, Microsome. In outline: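 Microsomal metabolic stability; percentage of compound remaining intact measured after 5 min incubation in presence of microsomes.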

Data set [10] can be described thus: Solubility of the compound in distilled water after 24 hrs by HPLC based shake flask method. The format is physicochemical.
Data set [11] in a line: Elimination rate constant in liver microsomes (unknown origin) assessed as compound remaining measured up to 60 mins by UPLC analysis. The format is ADME, Microsome.
Data set [12] deals with MCF7. In words: Induction of mitochondrial membrane depolarization in human MCF7 cells at 10 uM after 24 hrs by JC-1 staining based flow cytometry (reference value: 11%). The format is functional.
The test system of data set [13] is PC-3. In words: Induction of mitochondrial membrane depolarization in human PC3 cells at 3 uM after 24 hrs by JC-1 staining based flow cytometry (reference value: 4.51%). The format is functional.
For data set [14], the system named is MDA-MB-231. In words: Potency index, ratio of curcumin IC50 to compound IC50 in human MDA-MB-231 cells. It is filed as functional. In outline: (§2)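 IC50 came from an MTT viability assay after 24 h compound exposure, with curcumin run as the standard. Values are mean ± SE of three independent experiments. The index is the curcumin IC50 divided by the compound IC50 in the same cell line.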

Data set [15] relates to 4T1. In words: Potency index, ratio of curcumin IC50 to compound IC50 in mouse 4T1 cells. The format is functional. In outline:
as §2

The test system of data set [16] is DU-145. In words: Potency index, ratio of curcumin IC50 to compound IC50 in human DU145 cells. The format is functional. In outline:
as §2

In data set [17] the test system is PC-3. Briefly: Potency index, ratio of curcumin IC50 to compound IC50 in human PC3 cells. The format is functional. In outline:
as §2

As to `COc1cc(/C=C/C(=O)CC(=O)/C=C/c2ccc(O)c(OC)c2)ccc1O` [CURCUMIN], the IC50 is 75.3 µM in the data set on MDA-MB-231 [1]; 41 µM in the data set with DU-145 [3]; 49.4 µM in the data set with 4T1 [4]; 94.1 µM in the data set with HEK293; 39 µM with PC-3 [7]; 83.1 µM in the data set with MCF7 [8]. The CLint in data set [2] worked out at 101 µL/min/mg. In addition, the CLint scaled in data set [5] was 182 L/h/kg. Moreover, the half-life in data set [6] was found to be 13.7 min. Besides, the remaining at 5 min in data set [9] is 45%. Also, the solubility (thermodynamic) at 24 h in data set [10] was found to be 0.06 µg/mL (≈ 0.163 µM). The k el at 1 h in [11] was 0.00085 s⁻¹.

On to `N#CC(C#N)=NNc1cccc(Cl)c1` [CARBONYL CYANIDE M-CHLOROPHENYLHYDRAZONE], for which the Activity is reported as 86.65% with MCF7 [12] and 35.82% with PC-3 [13].

For `O=C1/C(=C/c2ccccc2F)CN(Cc2cn(Cc3cccc(Cl)c3)nn2)C/C1=C\c1ccccc1F`, the half-maximal inhibitory concentration (IC50) with MDA-MB-231 [1] worked out at 12 µM; with DU-145 [3] it was 4.3 µM; with 4T1 [4], 6.1 µM; with HEK293, 33.1 µM; in the data set with PC-3 [7], 6.8 µM; in the data set on MCF7 [8], 12 µM. Further, the “Ratio IC50” value with MDA-MB-231 [14] is “<=8.3”; in the data set on 4T1 [15] it was “<=9.3”; in the data set on DU-145 [16], at most 9.5; with PC-3 [17], “<=5.7”.

Source of the values: ChEMBL document CHEMBL4477254, “Synthesis and biological evaluation of some novel triazole hybrids of curcumin mimics and their selective anticancer activity against breast and prostate cancer cell lines” (Bioorg Med Chem Lett, 2016).
